Source: ChEMBL document CHEMBL1125330, “N-substituted pyrazino[2,3-c][1,2,6]thiadiazine 2,2-dioxides. A new class of diuretics” (J Med Chem, 1992)

Columns and labels:
Details in all cases: in vivo
Rattus norvegicus [1] = species: Rattus norvegicus; assay: Mean urinary output in rats (Control/Drug treatment value); value 22.8/35.1; type: ADME, organism-based, Urine
Summary of the method: (§1)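 Water-loaded male Sprague-Dawley rats (HC/CFY, 175-200 g), eight per group, deprived of food and water 18 h. Single oral gavage of 20-25 mg/kg (some 10 mg/kg) in 1% CMC/0.1% Tween 80, then distilled water 2.5 mL/100 g bw po. Cumulative urine over 6 h in metabolic cages; mean mL/6 h/kg bw vs vehicle group.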

Rattus norvegicus [2] = species: Rattus norvegicus; assay: Mean sodium excretion in rats (Control/Drug treatment value); value 0.41/2.06; type: ADME, organism-based
Rattus norvegicus [3] = species: Rattus norvegicus; assay: Mean urinary output in rats (Control/Drug treatment value); value 25.4/33.8; type: ADME, organism-based, Urine; summary of the method: as §1
Rattus norvegicus [4] = species: Rattus norvegicus; assay: Mean sodium excretion in rats (Control/Drug treatment value); value 0.48/0.95; type: ADME, organism-based

| Compound | V (Rattus norvegicus [1]) | Na (Rattus norvegicus [2]) | V (Rattus norvegicus [3]) | Na (Rattus norvegicus [4]) |
| --- | --- | --- | --- | --- |
| CCCN1c2nc(CC)c(C)nc2C(N)=NS1(=O)=O | 1.5 | 5 |  |  |
| CCc1nc2c(nc1CC)N(CC)S(=O)(=O)N=C2N |  |  | 1.3 | 2 |
